Experimental data reported in publication PMC3683571 (Journal of the American Chemical Society, 2013).
“Also recorded” adds a separate entry of the source.

Columns and labels:
PSMA = PSMA (Homo sapiens, UniProt Q04609); test: Biosensing; type: binding
Procedure, shortened: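 Virus-PEDOT films, with ligand-displaying phage either unwrapped or wrapped with a chemically synthesized ligand wrapper, were exposed to a series of PSMA dimer concentrations. The read-out was relative impedance change (ΔR/Ro) versus frequency, with noise taken as the SD of five impedance measurements. Controls were films with control phage, ligand-free films, and films with wrapper alone; transferrin receptor served as a specificity target. Kd, Hill n and LOD came from Hill fits.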

PSMA dimer = test: Phage-based ELISA, binding to PSMA dimer; settings: as shown in Figure 1
[1] = in previous studies, no reference given; cited from earlier work
PSMA monomer = test: Phage-based ELISA, binding to PSMA monomer; settings: Figure 1, standard error (n = 3)

Chain of PSMA (Q04609 whole entry): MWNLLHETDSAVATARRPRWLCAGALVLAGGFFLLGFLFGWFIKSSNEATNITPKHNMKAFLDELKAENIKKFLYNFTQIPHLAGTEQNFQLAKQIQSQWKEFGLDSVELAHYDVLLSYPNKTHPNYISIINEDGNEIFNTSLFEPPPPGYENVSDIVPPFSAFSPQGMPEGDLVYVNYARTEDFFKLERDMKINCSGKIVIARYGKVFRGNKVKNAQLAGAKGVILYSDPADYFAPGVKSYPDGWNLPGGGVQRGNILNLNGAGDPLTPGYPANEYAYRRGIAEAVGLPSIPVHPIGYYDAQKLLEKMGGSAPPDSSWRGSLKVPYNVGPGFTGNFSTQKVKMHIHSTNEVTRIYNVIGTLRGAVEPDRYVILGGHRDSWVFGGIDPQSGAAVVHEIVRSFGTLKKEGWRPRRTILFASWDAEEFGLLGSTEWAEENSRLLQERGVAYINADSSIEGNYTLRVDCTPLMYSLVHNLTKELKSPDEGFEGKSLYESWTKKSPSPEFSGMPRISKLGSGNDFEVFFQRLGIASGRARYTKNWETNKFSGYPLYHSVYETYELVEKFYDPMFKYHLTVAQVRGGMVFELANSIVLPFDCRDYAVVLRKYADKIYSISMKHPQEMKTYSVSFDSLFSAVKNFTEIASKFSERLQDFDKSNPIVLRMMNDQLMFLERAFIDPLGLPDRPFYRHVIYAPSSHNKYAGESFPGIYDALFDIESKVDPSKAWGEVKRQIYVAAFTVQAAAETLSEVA

CALCEFLG [KCS-1]
binding to PSMA / change in impedance, negative controls (PSMA; EIS, PBF-Tween buffer, PEDOT films): no significant binding to PSMA; also recorded: negligible change in impedance caused by the wrapper

CALCEFLG [compound 1]
apparent affinity for PSMA, peptide 1 versus peptide 2 (PSMA dimer): much lower apparent affinity for PSMA than peptide 2 | solubility in water [1]: limited solubility in water

CALCEFLG [phage-1]
binding to the PSMA monomer (ELISA) (PSMA monomer): Neither phage-displayed ligand binds with significant affinity to the PSMA monomer

SECVEVFQNSCDW [compound 2]
solubility in water [1]: limited solubility in water

SECVEVFQNSCDW [phage-2]
LOD (calculated) (PSMA; PBF, defined as 3x over background signal, calculated from line fits to the data in Figure 4F): 6 nM | cooperative binding (PSMA; from n-values obtained >1, Hill fit, PBF): can access cooperative binding | binding to the PSMA monomer (ELISA) (PSMA monomer): Neither phage-displayed ligand binds with significant affinity to the PSMA monomer
